An excerpt weighted towards active compounds, which were near 2.6% of everything screened.
MITF TRPM1 HTS = increases MITF-driven TRPM1 promoter luciferase signal; SK-MEL-5 TRPM1-promoter luciferase, 24 h; % of positive control, neutral wells = 0; activation, % at 12.5 µM; 0.75% of 300,000 active; AID 588334;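 active = mean activation of at least 80% with every replicate also reaching 80%; inconclusive = mean reaches 80% but some replicate falls short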;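 note: 0% = neutral control wells and 100% = parthenolide positive control wells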
XiGFP reactiv = activators of X-chromosome reactivation in mouse fibroblasts | 0.055% of 360,000 active | AID 743238 | XiGFP mouse fibroblasts, % GFP-positive cells imaging, 3 d; cells co-treated with 5-aza-dC sensitizer; scaled so ellipticine positive control = 100% | activation, % at 7.58 µM;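 active = mean normalized replicate activation at least 10% and every replicate at or above 10%; inconclusive = only one of the two criteria met; inactive = mean below 10% and not all replicates reach 10%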;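 note: 0% = median of on-plate neutral control wells and 100% = ellipticine 6 µM median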
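Material: XiGFP fibroblasts, SV40-immortalized. Buffer or medium: DMEM plus 5-aza-dC sensitizer. Compound: single concentration per compound, delivered by pin transfer. Times: 3 days compound exposure. Controls: ellipticine 6 µM.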
esBAF inh = SWI/SNF esBAF complex inhibition; mouse ES cells, Bmi1-luciferase knock-in reporter, 24 h; 100% = twice the neutral-well signal; 2% of 350,000 active; reporter increase, % at 12.5 µM; in the data active = activation above about 40%; inconclusive = no clear call, values can overlap the other calls;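 note: 0% = median of the plate's neutral control wells and 100% = double that signal; a rise in the Bmi1 reporter signal indicates esBAF inhibition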
Vif inh = blocks HIV Vif function; HEK293T cells, Vif self-association by quenched fluorescence, imaging, 24 h; inhibition, % at 7.49 µM; 0.35% of 340,000 active; AID 602346; in the data active = inhibition above about 50%, passing the limit was not always enough; inconclusive = no clear call, values can overlap the other calls; inactive = below about 31%
Wnt bcat act = activators of Wnt/beta-catenin signaling; Wnt/beta-catenin reporter cell assay, activator, plate reader; activation, % at 9.35 µM; 1.2% of 300,000 active; in the data active = activation above about 30%, passing the limit was not always enough; inconclusive = no clear call, values can overlap the other calls;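 note: 0% = neutral control wells and 100% = positive control wells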
Starred values were filed as active, the others as inactive; ? = inconclusive; / = not tested or not shown.

SMILES | MITF TRPM1 HTS | XiGFP reactiv | esBAF inh | Vif inh | Wnt bcat act
CCN1[C@@H]2c3ccc(-c4ccccc4)c(=O)n3C[C@@H]2[C@@H](CO)[C@@H]1C(=O)Nc1ccccc1 | / | 0.6 | -0.7 | / | /
C=C(C)C1CC=C(C)/C(=N/NC(=O)c2cccc([N+](=O)[O-])c2)C1 (centres undefined) | 2.2 | -0.1 | 0.1 | -2.0 | -3.0
CCN(CC)c1ccc(-c2nc3cnccc3n2C)cc1 | 85.4* | / | 39.7 | -0.9 | /
c1ccc(CN2CCN(c3nc4ccccc4s3)CC2)cc1 | 77.5 | 0.1 | ? | -0.4 | 40.2*
C/C(=N\NC(=O)c1ccc(CN2CCOCC2)cc1)c1ccc(NC(=O)c2ccccc2)cc1 | 38.6 | 0.0 | 65.6* | 16.8 | 9.9
Cc1ccccc1S(=O)(=O)N[C@H]1CC[C@H](CCn2cc(-c3ccccc3)nn2)O[C@@H]1CO | / | 0.2 | -5.4 | / | /
Cc1ccc(-c2ccnc(-c3ccc(O)cc3)n2)cc1 | 22.1 | 0.2 | / | -6.0 | 28.2
COc1cc(C)ccc1OCc1cc(C(=O)NC2CCOCC2)no1 | / | 0.1 | 46.9* | / | -2.2
CC(c1ccco1)N(C(=O)COc1ccc(Cl)cc1)c1ccccn1 (centres undefined) | 33.7 | / | 72.4* | / | /
Cn1cc(CNC(=O)c2ccc3nc(Cc4ccccc4F)oc3c2)cn1 | 84.3* | 0.2 | / | -3.7 | 13.1
CCOC(=O)c1sc(NC(=O)c2ccc3nc[nH]c3c2)nc1C | 26.6 | 0.2 | 52.9* | 6.3 | 8.8
O=C(Cc1ccc(Br)cc1)N1CCN(c2ccc(F)cc2)CC1 | -4.1 | / | 3.8 | -2.9 | /
CNc1nc2c(Cl)cc(Cl)cc2s1 | / | 0.4 | / | 3.7 | 3.4
CC(=O)c1sc(-c2ccccc2)cc1N | / | 0.1 | / | -1.8 | 15.9
O/N=C/c1ccc2ccccc2n1 | / | 0.0 | / | -17.6 | 35.9*
CCOC(=O)c1sc(NC(=O)c2ccccc2OCC)nc1C | 18.5 | 0.3 | / | 6.0 | 6.4
CCC(=O)Nc1ccc2c(c1)C(=O)N(C)C[C@H](OC)[C@H](C)CN(C(=O)C1CC1)[C@H](C)CO2 | / | -0.6 | 0.6 | / | /
COc1ccc(NC(=O)C2Cc3ccccc3O/C2=N\O)cc1 (centres undefined) | 86.1* | 0.0 | 31.3 | / | 9.8
Cc1ccc2cc3cc(C(=O)NC4CC4)oc3nc2c1 | 56.7 | 0.2 | 45.5* | -6.1 | 31.2*
CCN(CC)c1ccc(C(=O)Nc2ccccc2)cc1[N+](=O)[O-] | 87.1* | 0.0 | / | -3.6 | 13.0
Cc1cccc(NC2SC(=O)N(c3ccccc3)C2=O)c1 (centres undefined) | 0.1 | / | 54.8* | 6.2 | /
CCCCCn1cnc2c(sc3nc4c(cc32)CSC(C)(C)C4)c1=O | 94.1* | / | 38.9 | 1.9 | /
N#CCC(=O)Nc1ccc(C(=O)Nc2ccc3c(c2)OCO3)cc1 | 15.2 | -0.3 | 18.4 | 1.4 | 16.5
CNC[C@@H]1Oc2cc(C#CC(C)(C)O)ccc2S(=O)(=O)N([C@@H](C)CO)C[C@@H]1C | / | -0.1 | 4.8 | / | /
C[C@@H]1CN([C@H](C)CO)C(=O)c2cc(C3=CCCC3)cnc2O[C@H]1CN(C)C(=O)C1CC1 | / | -1.2 | / | / | /
SMILES | MITF TRPM1 HTS | XiGFP reactiv | esBAF inh | Vif inh | Wnt bcat act
C/C=C/c1ccc([C@H]2[C@@H](CO)N(C(=O)c3cnccn3)C23CN(C(=O)C2CC2)C3)cc1 | / | 8.2 | / | / | /
O=C(Nc1ccccc1)Nc1nnc(/C=C/c2ccccc2Cl)s1 | 13.7 | 0.3 | / | -3.2 | /
CCOc1ccc(NC(=O)c2ccccc2SC)cc1 | 75.2 | 0.1 | 45.7* | 8.0 | -0.6
COc1ccc(-c2noc(C3CCCN(C(=O)c4ccccc4)C3)n2)cc1 (centres undefined) | 51.3 | 0.0 | 42.2* | -11.9 | 0.5
O=C1c2cccc3c([N+](=O)[O-])ccc(c23)C(=O)N1O | -46.3 | 16.8* | -9.3 | -0.8 | 2.2
CCN(CC)c1nc2c3c(nc4c(c3c1C#N)CC(=O)N4c1ccc(Cl)cc1)NC(C)=N2 | 5.8 | 0.0 | / | -8.8 | 3.5
CCCn1c(-c2ccc[nH]c2=O)nc2cc(C)c(C)cc21 | 29.9 | 0.1 | / | -0.9 | 62.5*
COCC#Cc1ccc([C@@H]2[C@@H](C#N)N(C(=O)NC3CCCCC3)[C@@H]2CO)cc1 | / | 0.2 | / | / | /
CCOC(=O)c1cc(-c2ccccc2)sc1NC(=O)CC | 1.3 | 0.4 | / | -3.9 | 7.6
CC(C)(C)NC(=O)NC(=O)COC(=O)Cc1c(Cl)cccc1Cl | 3.6 | 0.0 | / | 7.8 | -1.2
C[C@@H]1CCCCO[C@@H](CN(C)Cc2ccc(C(=O)O)cc2)[C@@H](C)CN([C@@H](C)CO)C(=O)c2cc(NC(=O)c3ccccc3)ccc2O1 | / | 0.2 | -2.1 | / | /
O=C(COC(=O)c1ccc[nH]c1=O)NCCc1ccc(Cl)cc1Cl | 4.3 | -0.1 | / | -0.9 | 49.7*
COc1cc(OC)c(NC(=O)c2cccc(F)c2)cc1Cl | -6.4 | 0.0 | / | -12.6 | -0.1
COc1ccc(/C=C/C(=O)Oc2cccc(/C=N/NC(=O)c3cccc(F)c3)c2)cc1 | / | / | 45.4* | 6.3 | /
CC1CCCCN1S(=O)(=O)c1ccc(C(=O)Nc2sccc2C(N)=O)cc1 (centres undefined) | 58.0 | 0.1 | 82.6* | -12.9 | 13.0
C[C@H](CO)N1C[C@H](C)[C@@H](CN(C)Cc2ccc(C(F)(F)F)cc2)Oc2ccc(NC(=O)NC3CCCCC3)cc2CC1=O | / | 0.0 | -2.9 | / | /
COc1ccc(/C=N/NC(=O)c2sccc2C)c2ccccc12 | / | 0.0 | / | -3.9 | 28.8
CO[C@H]1CN(C)C(=O)c2ccc(NC(=O)C3CCCC3)cc2OC[C@H](C)N(C)C[C@@H]1C | / | 0.1 | / | / | /
O=C1CNC[C@@H]2[C@@H](c3ccc(C4=CCCCC4)cc3)[C@H](CO)N12 | / | 0.1 | / | / | /
COCCNc1oc(-c2ccc(Cl)cc2)nc1C#N | 81.3* | / | / | -6.2 | 43.1*
COCCN(CC(=O)Nc1cccc(C)c1C)C(=O)c1ccc2ccccc2n1 | 11.4 | 0.0 | 47.2* | -2.8 | -4.2
CCOCCCNC(=O)C(c1ccc(Cl)cc1)N(Cc1cccs1)C(=O)c1ccccn1 (centres undefined) | 0.0 | -0.1 | / | -2.7 | 7.3
CCON1C(=O)C(C)(C)N(OCC)C(=O)C1(C)C | -8.9 | 0.1 | / | -2.1 | 43.1*
O=C(N/N=C/c1c[nH]c2ccccc12)c1ccc2c(c1)OCCO2 | / | -0.1 | 51.3* | -4.3 | 2.5
O=C(OCc1ccccc1)C1CCCN1C(=O)c1ccccc1[N+](=O)[O-] (centres undefined) | 6.6 | / | -10.6 | 56.4* | /
CC(=O)N(C[C@H]1N[C@H](CO)[C@@H]1c1ccc(-c2cncnc2)cc1)C1CCCC1 | / | 0.2 | / | / | /
O=c1cc(-c2ccccc2)oc2ccccc12 | 45.8 | / | 56.0* | -3.4 | 2.1
COc1ccc(NC(=O)Nc2ccc3c(c2)CC(=O)N([C@@H](C)CO)C[C@H](C)[C@@H](CN(C)C(=O)Nc2ccc(OC)cc2)O3)cc1 | / | 0.3 | 2.2 | / | /
Cc1oc2cc3c(C(=O)N4CCCCC4)c(C)oc3cc2c1C(=O)N1CCCCC1 | 42.6 | / | 148.9* | -1.3 | /

Screening results from PubChem.
